The test system of assay [1] is HFF. Briefly: Visual cytotoxicity scored on HFF cells at time of HCMV plaque enumeration. Format: functional, cell-based. Particulars: Homo sapiens. A digest of the protocol:
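Stationary HFF cells, uninfected cells in HCMV plaque assay plates scored by microscopic inspection at plaque enumeration (7–10 days); IC50.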

The test system of assay [2] is Human alphaherpesvirus 1. Briefly: Antiviral activity in Herpes simplex virus-1 assayed by ELISA in quadruplicate wells. Format: functional, organism-based. In general terms: In an ELISA, binding on a coated surface is turned into a signal by an enzyme label.
Assay [3] has as its system Human betaherpesvirus 5. Briefly: antiviral activity in Human cytomegalovirus by plaque assay (HCMV). Format: functional, organism-based.
Assay [4] relates to Human betaherpesvirus 5. Briefly: antiviral activity in Human cytomegalovirus by plaque assay given as yield. Format: functional.
The subject of another assay is KB. Briefly: cell growth inhibition was determined in KB cells in quadruplicate assays. Format: functional, cell-based. Particulars: Homo sapiens.
Assay [5] concerns L1210. In words: Antiproliferative activity in L1210 Murine Leukemia in vitro expressed as Growth rate in the presence of compound. Also noted: concentration or dose not given beside the values. Format: functional, Mus musculus.
The test system of assay [6] is L1210. Briefly: antiproliferative activity in L1210 Murine Leukemia in vitro expressed as concentration required to decrease growth rate to 50% of control. Format: functional, cell-based. Particulars: Mus musculus. A digest of the protocol:
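L1210 cells in static suspension, Fischer's medium with 10% heat-inactivated horse serum; cell counts at 0, 48, 96 h over a concentration series; IC50 is the concentration lowering growth rate (treated doublings as % of control) to 50% of control.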

The subject of assay [7] is CCRF-CEM. Briefly: Visual cytotoxicity scored on CEM cells at time of RT assay. As to conditions: Homo sapiens.
Assay [8] relates to CCRF-CEM. Briefly: cytotoxicity in CEM-SS cells by [3H]Thd uptake. Format: functional, cell-based. Particulars: Homo sapiens. A digest of the protocol:
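[3H]dThd incorporation into acid-precipitable DNA of CEM-SS cells; IC50 from regression of % inhibition on log concentration; triplicate assays.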

Assay [9] has as its system CCRF-CEM. Briefly: cytotoxicity in CEM-SS cells by visual inspection. Format: functional, cell-based. Particulars: Homo sapiens.
Assay [10] deals with Human alphaherpesvirus 1. In words: Antiviral activity as 50% inhibitory concentration against HSV-1. Format: functional, organism-based. An outline of the steps: (§1)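 Plaque reduction in HFF monolayers; HSV-1 E-377, HSV-2 MS or VZV Ellen, 20–50 PFU, 1 h adsorption at 37 °C; serial 5-fold drug dilutions in agarose overlay (extra overlay days 3 and 6 for VZV); neutral red staining at 3 days (HSV) or 10 days (VZV); plaques counted; duplicate assays.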

A further assay deals with Human alphaherpesvirus 2. In words: Antiviral activity as 50% inhibitory concentration against HSV-2. Format: functional, organism-based. An outline of the steps:
as §1

In assay [11] the test system is HFF. Briefly: Cytotoxicity in human foreskin fibroblast (HFF) stationary by MTT assay. Format: functional, cell-based. An outline of the steps:
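MTT assay on stationary HFF cells; drug in half-log10 dilutions; incubated one to three population doublings in 5% CO2; viable cells read at 570 nm; % inhibition vs control; IC50 from regression; duplicate assays.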
For orientation: Formazan colour is commonly taken as a measure of viable cells.

The test system of assay [12] is HFF. In words: Cytotoxicity in human foreskin fibroblast (HFF) stationary cells as neutral red uptake. Format: functional, cell-based.
For another assay, the system named is Human alphaherpesvirus 3. Briefly: antiviral activity as 50% inhibitory concentration against VZV. Format: functional, organism-based. A digest of the protocol:
as §1

Results on eight compounds are retold here after ChEMBL document CHEMBL1128464, “Synthesis and antiproliferative and antiviral activity of 2'-deoxy-2'-fluoroarabinofuranosyl analogs of the nucleoside antibiotics toyocamycin and sangivamycin” (J Med Chem, 1995).

“And” between values parts separate entries of the source, which are not always exact repeats. Equal values may be shown once.

With `N#Cc1c(Br)n([C@H]2O[C@H](CO)[C@@H](O)[C@@H]2F)c2ncnc(N)c12`, the IC50 (commonly the concentration that inhibits the measured activity by half) in the assay with HFF [1] is 55 µM; with Human alphaherpesvirus 1 [2] it was > 100 µM; in the assay on Human betaherpesvirus 5 [3] it was 3.2 µM; in the assay with KB, > 150 µM; in the assay on L1210 [6] it was 90 µM; in the assay on CCRF-CEM [7] it was > 100 µM. The 90% effect concentration (IC90) (as a rule, the point of the concentration-response curve where the effect stands at 90%) in the assay with Human betaherpesvirus 5 [4] is > 100 µM. Further, in the assay with L1210 [5], the Growth rate was 45%.

As to `N#Cc1c(Br)n([C@@H]2O[C@H](CO)[C@@H](O)[C@@H]2F)c2ncnc(N)c12`, the IC50 was 21 µM in the assay with HFF [1]; > 100 µM in the assay with Human alphaherpesvirus 1 [2]; 12 µM with Human betaherpesvirus 5 [3]; 144 µM in the assay on KB; 66 µM in the assay with L1210 [6]; 33 µM with CCRF-CEM [7]. It took 7 µM to reach the 90% level with Human betaherpesvirus 5 [4] (IC90). Besides, in the assay with L1210 [5], the Growth rate was determined as 21%.

For `N#Cc1cn([C@H]2O[C@H](CO)[C@@H](O)[C@@H]2F)c2ncnc(N)c12`, the IC50 is 100 µM in the assay with HFF [1]; 46 µM in the assay on Human alphaherpesvirus 1 [2]; 16 µM in the assay with Human betaherpesvirus 5 [3]; > 100 µM with KB; > 100 µM in the assay on CCRF-CEM [7]. In the assay with Human betaherpesvirus 5 [4], this compound gave an IC90 of 100 µM. Also, the Growth rate in the assay on L1210 [5] was determined as 98%.

Turning to `NC(=O)c1cn([C@@H]2O[C@H](CO)[C@@H](O)[C@@H]2F)c2ncnc(N)c12`, the IC50 in the assay on CCRF-CEM [8] was 0.193 µM; with CCRF-CEM [9], 0.4 µM; with HFF [1], 5.5 µM; in the assay with Human alphaherpesvirus 1 [10] it was 0.03 µM and 0.0037 µM; in the assay on Human alphaherpesvirus 1 [2] it was 0.47 µM; in the assay on Human alphaherpesvirus 2 it was 0.03 µM. In addition, the IC50 in the assay with Human betaherpesvirus 5 [3] was 0.025 µM; with HFF [11] (Homo sapiens, HFF), 0.13 µM; in the assay on HFF [11] (hff), 0.16 µM; in the assay on HFF [12], 6.7 µM; in the assay on KB, 1.9 µM; in the assay on L1210 [6], 3.2 µM. Also, the IC50 in the assay with Human alphaherpesvirus 3 amounted to 0.003 µM; in the assay with CCRF-CEM [7], 0.4 µM. The compound further showed a 90% effect concentration (IC90) in the assay on Human betaherpesvirus 5 [4] of 0.075 µM. Further, in the assay with L1210 [5], the Growth rate came out at 9%.

For `NC(=S)c1cn([C@@H]2O[C@H](CO)[C@@H](O)[C@@H]2F)c2ncnc(N)c12`, the IC50 in the assay on HFF [1] is 3.1 µM; in the assay on Human alphaherpesvirus 1 [2], 8.7 µM; with Human betaherpesvirus 5 [3], 0.22 µM; in the assay on KB it was 3 µM; in the assay with L1210 [6], 5 µM; in the assay with CCRF-CEM [7], 2 µM. The IC90 in the assay with Human betaherpesvirus 5 [4] came to 1.5 µM. Moreover, the Growth rate in the assay on L1210 [5] came out at 5%.

With `N#Cc1cn([C@@H]2O[C@H](CO)[C@@H](O)[C@@H]2F)c2ncnc(N)c12`, the IC50 with HFF [1] is 6.8 µM; in the assay on Human alphaherpesvirus 1 [2], 6.5 µM; in the assay on Human betaherpesvirus 5 [3] it was 1 µM; in the assay on KB, 8.8 µM; in the assay on L1210 [6], 39 µM; with CCRF-CEM [7], 33 µM. The compound also had an IC90 in the assay on Human betaherpesvirus 5 [4] of 1.1 µM. Moreover, in the assay on L1210 [5], the Growth rate was 11%.

Regarding `Nc1nc2c(ncn2COC(CO)CO)c(=O)[nH]1` [GANCICLOVIR], the IC50 with HFF [1] and with KB was > 100 µM each time. The same compound yielded an IC90 in the assay on Human betaherpesvirus 5 [4] of 1.6 µM.

Take `Cc1cn([C@H]2C[C@H](N=[N+]=[N-])[C@@H](CO)O2)c(=O)[nH]c1=O` [ZIDOVUDINE]: the IC50 in the assay with HFF [1] is > 100 µM.
